Experimental data as given in ChEMBL document CHEMBL1208680, “Synthesis and cytotoxicity screening of substituted isobenzofuranones designed from anacardic acids” (Eur J Med Chem, 2010).
In brackets after ≈: the same amount, converted by molar mass. Activity calls are given as the source filed them. No cut-off for these calls is given here.

Assays:
SF-295 = assay: Cytotoxicity against human SF295 cells after 72 hrs by MTT assay; format: functional, cell-based; conditions: SF-295, 72 h
Method in brief: (§1)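 Cell lines obtained from NCI, kept in RPMI 1640 with 10% FBS, 2 mM glutamine and penicillin/streptomycin at 37 °C, 5% CO2. Seeding: HL-60 0.3 × 10⁶, SF295 0.6 × 10⁵, MDA-MB435 0.1 × 10⁶ cells/mL. Compounds were added 24 h after seeding at 0.39–25.00 in 0.1% DMSO and left for 72 h. MTT at 0.5 mg/mL was added for 3 h, formazan dissolved in DMSO, absorbance read at 595 nm. IC50 by non-linear regression, triplicate, two independent experiments. Doxorubicin served as positive control.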

MDA-MB-435 = assay: Cytotoxicity against human MDA-MB-435 cells after 72 hrs by MTT assay; format: functional, cell-based; conditions: MDA-MB-435, 72 h; method in brief: as §1
PBMC = assay: Cytotoxicity against human PBMC after 72 hrs by Alamar blue assay; format: cell-based
Method in brief: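 PBMC were isolated from heparinized blood of healthy donors on Histopaque-1077 and cultured in RPMI 1640 with 20% FBS plus 2% phytohaemagglutinin. Compounds were added after 24 h at 0.39–25.00 in 0.1% DMSO for 72 h. Alamar Blue was added 24 h before the end. Absorbance at 570 and 595 nm was converted to % reduced. IC50 by non-linear regression, triplicate, two independent experiments.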

HL-60 [1] = assay: Cytotoxicity against human HL60 cells after 72 hrs by MTT assay; format: functional, cell-based; conditions: HL-60, 72 h; method in brief: as §1
HL-60 [2] = assay: Induction of apoptosis in human HL60 cells assessed as reduction in viable cells after 24 hrs; format: functional, cell-based
Method in brief: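 HL-60 cells were exposed for 24 h. Cells were stained with acridine orange and ethidium bromide (each 100 in PBS) and examined by fluorescence microscopy, 300 cells counted per point. Vehicle was 0.1% DMSO; doxorubicin was the positive control. Three independent experiments in triplicate, ANOVA with Newman-Keuls test.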

HL-60 [3] = assay: Cytotoxicity against human HL60 cells assessed as cell viability by BrdU incorporation assay; format: functional, cell-based
Method in brief: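 HL-60 cells at 0.3 × 10⁶ cells/mL were treated for 24 h, with BrdU added for the final 3 h. Cytospin slides were stained by peroxidase immunocytochemistry with diaminobenzidine and haematoxylin counterstain. Two hundred cells per sample were scored for % BrdU-positive. Vehicle was 0.1% DMSO and the positive control doxorubicin. Mean ± S.E.M. from three independent experiments in triplicate.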

HL-60 [4] = assay: Induction of apoptosis in human HL60 cells assessed as reduction of cells in intact membrane at 6 ug/ml by AO/BE staining; format: functional, cell-based
HL-60 [5] = assay: Induction of apoptosis in human HL60 cells assessed as increase in DNA strand breaks after 12 hrs by Comet assay; format: functional, cell-based
Method in brief: (§2)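 Alkaline comet assay on HL-60 cells exposed for 3, 6, 12 or 24 h. Lysis at pH 10, 4 °C, at least 1 h. Unwinding for 20 min in 300 mM NaOH/1 mM EDTA (pH >13), then electrophoresis at 0.81 V/cm for 20 min, 4 °C. Tail classes 0–4 were scored visually on 300 cells and converted to a damage index of 0–400. Vehicle was 0.1% DMSO.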

HL-60 [6] = assay: Induction of apoptosis in human HL60 cells assessed as reduction of cells in intact membrane at 3 ug/ml by AO/BE staining; format: functional, cell-based
HL-60 [7] = assay: Induction of apoptosis in human HL60 cells assessed as increase in DNA double strand breaks after 24 hrs by Comet assay; format: functional, cell-based
Method in brief: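 Neutral comet assay on HL-60 cells treated for 24 h at 6. Electrophoresis in 100 mM Tris/300 mM sodium acetate, pH 8.5, after 60 min equilibration, then 60 min at 0.5 V/cm. Damage index was scored visually. Vehicle was 0.1% DMSO.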

HL-60 [8] = assay: Induction of apoptosis in human HL60 cells assessed as increase in DNA damage after 24 hrs by Comet assay; format: functional, cell-based; method in brief: as §2
HL-60 [9] = assay: Induction of apoptosis in human HL60 cells assessed as increase in DNA damage by Comet assay; format: functional, cell-based; conditions: TDE = time-dependent effect; method in brief: as §2

Structure (SMILES)	IC50 (SF-295)	IC50 (MDA-MB-435)	IC50 (PBMC)	IC50 (HL-60 [1])	Activity (HL-60 [2])	Activity (HL-60 [3])	Activity (HL-60 [4])	Activity (HL-60 [5])	Activity (HL-60 [6])	Activity (HL-60 [7])	Activity (HL-60 [8])	Activity (HL-60 [9])
CCCCCCCCCCCCCCCc1cccc(OC)c1C(=O)OC	> 25 mg/L	> 25 mg/L	> 25 mg/L	> 25 mg/L								
CCCCCCCCCCCCCCC(Br)c1cccc(OC)c1C(=O)OC (stereo unspecified)	> 25 mg/L	> 25 mg/L	> 25 mg/L	> 25 mg/L								
CCCCCCCCCCCCC/C=C/c1cccc(OC)c1C(=O)OC	12.8 mg/L (≈ 34.3 µM)	3.31 mg/L (≈ 8.84 µM)	19.8 mg/L (≈ 52.9 µM)	9.96 mg/L (≈ 26.6 µM)	Dose-dependent effect	Active	Active	Active				
CCCCCCCCCCCCCC(O)C1OC(=O)c2c(OC)cccc21 (racemic)	> 25 mg/L	12.3 mg/L (≈ 32.6 µM)	> 25 mg/L	21 mg/L (≈ 55.8 µM)		Active	Active	Active				
CCCCCCCCCCCCCC(=O)C1OC(=O)c2c(OC)cccc21 (racemic)	10.1 mg/L (≈ 26.9 µM)	8.7 mg/L (≈ 23.2 µM)	14.5 mg/L (≈ 38.7 µM)	3.24 mg/L (≈ 8.65 µM)	Dose-dependent effect	inactive	Active		Active	Active	Dose-dependent effect	tde
COc1cccc2c1C(=O)c1c(O)c3c(c(O)c1C2=O)C[C@@](O)(C(=O)CO)C[C@@H]3O[C@H]1C[C@H](N)[C@H](O)[C@H](C)O1 [DOXORUBICIN]	0.04 mg/L (≈ 0.0736 µM)	0.03 mg/L (≈ 0.0552 µM)										
